We go through 2 compounds from ChEMBL document CHEMBL4706681, “New 2-Pyrazoline and Hydrazone Derivatives as Potent and Selective Monoamine Oxidase A Inhibitors” (J Med Chem, 2021).

Molecules are shown by their SMILES. pKi: −log10 of the molar value. Calls of active or inactive are those of the source. The calls are words filed in the database; no cut-off is given here.

A short description of series [1]: Ex vivo inhibition of MAOA in CD1 mouse brain homogenates assessed as dopamine levels at 20 mg/kg, po administered as single acute dose via gavage and measured after 1 hr by ELISA kit method (reference value: 7.08 +/- 0.58 ug/g). The class given is functional.
The nature of series [2]: Effect on locomotor activity in CD1 mouse assessed as total distance traveled at 20 mg/kg, po administered via gavage for 7 days by open field test. Particulars: in vivo, 168 h, time 7 day. The class given is ADME, organism-based. In a few lines: (§1)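 Each mouse placed in the centre of a 50 × 50 × 30 cm black box and video-tracked; total distance travelled over 5 min; n = 8–10.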

In series [3] the test system is Mus musculus. Description: Antidepressant-like activity in po dosed CD1 mouse assessed as maximum efficacy administered as subchronic dose gavage for 7 days and measured 1 h post last dose by Porsolt-forced swim test. Type of series: functional. The conditions noted are these: time 7 day. In a few lines:
(§2)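 Male albino CD-1 mice (20–25 g), 12 h light/dark, food and water ad libitum. Dosed by oral gavage once daily for 7 days in 200 μL 0.5% CMC; vehicle-only controls. […] Forced swim test run 1 h after the last dose. Immobility scored every 60 s over 6 min; n = 8–12.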

A short description of series [4]: Ex vivo inhibition of MAOA in CD1 mouse brain homogenates assessed as 5-HT levels at 20 mg/kg, po administered as subchronic dose via gavage for 7 days and measured 1 hr post last dose by ELISA kit method (reference value: 0.78 +/- 0.01 ug/g). The class given is functional. The conditions noted are these: time 7 day.
A short description of series [5]: Ex vivo inhibition of MAOA in CD1 mouse brain homogenates assessed as MAOA level at 20 mg/kg, po administered administered as single acute dose via gavage and measured after 1 hr by monoamine oxidase assay (reference value: 0.40 +/- 0.012 nmol/min/mg). The class given is functional.
Series [6] has as its system Mus musculus. Description: Antidepressant-like activity in CD1 mouse assessed as reduction in immobility time at 20 mg/kg, po via gavage administered as […] dose for 7 days and measured 1 h post last dose by Porsolt-forced swim test. The conditions noted are these: time 7.0 day. The class given is functional, organism-based.
The nature of series [7]: Ex vivo inhibition of MAOA in CD1 mouse brain homogenates assessed as MAOA level at 20 mg/kg, po administered as subchronic dose via gavage for 7 days and measured 1 hr post last dose by monoamine oxidase assay (reference value: 0.40 +/- 0.005 nmol/min/mg). Type of series: functional. The conditions noted are these: time 7 day.
The nature of series [8]: Ex vivo inhibition of MAOA in CD1 mouse brain homogenates assessed as inhibition of dopamine deamination by measuring DOPAC metabolite levels at 20 mg/kg, po administered as single acute dose via gavage and measured after 1 hr by HPLC analysis (reference value: 1.22 +/- 0.2 ug/g). The class given is functional.
The subject of series [9] is Mus musculus. Kind of series: Antidepressant-like activity in CD1 mouse assessed as reduction in immobility time at 20 mg/kg, po administered via gavage as single dose measured after 1 hr by Porsolt-forced swim test. The class given is functional, organism-based.
A short description of series [10]: Ex vivo inhibition of MAOA in CD1 mouse brain homogenates assessed as inhibition of 5-HT deamination by measuring 5-HIAA metabolite levels at 20 mg/kg, po administered as subchronic dose via gavage for 7 days and measured 1 hr post last dose by HPLC analysis (reference value: 0.18 +/- 0.01 ug/g). The class given is functional. Particulars: time 7 day.
Series [11] can be described thus: Ex vivo inhibition of MAOA in CD1 mouse brain homogenates assessed as inhibition of 5-HT deamination by measuring 5-HIAA metabolite levels at 20 mg/kg, po administered as single acute dose via gavage and measured after 1 hr by HPLC analysis (reference value: 0.28 +/- 0.011 ug/g). Type of series: functional.
Series [12] has as its system Mus musculus. Kind of series: Antidepressant-like activity in CD1 mouse assessed as reduction in immobility time at 10 mg/kg, po administered as subchronic dose via gavage for 7 days and measured 1 h post last dose by Porsolt-forced swim test. The class given is functional, organism-based. The conditions noted are these: time 7.0 day. In short, it runs like this:
as §2

Series [13] can be described thus: Effect on locomotor activity in CD1 mouse assessed as total distance traveled at 30 mg/kg, po administered via gavage for 7 days by open field test. The class given is ADME, organism-based. Particulars: in vivo, 168 h, time 7 day. In a few lines: as §1
Series [14] in a line: Permeability of compound in PBS/EtOH buffer (70:30) at 25 ug/ml incubated for 16 hrs by UV plate reader based PAMPA-BBB.
Series [15] in a line: Ex vivo inhibition of MAOA in CD1 mouse brain homogenates assessed as inhibition of 5-HT deamination by measuring 5-HIAA metabolite levels by using at 30 mg/kg, po administered as subchronic dose via gavage for 7 days and measured 1 hr post last dose by HPLC analysis (reference value: 0.18 +/- 0.01 ug/g). The class given is functional. Particulars: time 7 day.
The nature of series [16]: Ex vivo inhibition of MAOA in CD1 mouse brain homogenates assessed as assessed as inhibition of 5-HT deamination by measuring 5-HIAA metabolite levels at 30 mg/kg, po administered as single acute dose via gavage and measured after 1 hr by HPLC analysis (reference value: 0.28 +/- 0.011 ug/g). Type of series: functional.
Series [17] addresses T1, Amine oxidase [flavin-containing] B (Homo sapiens, UniProt P27338).
T1 sequence (P27338 whole entry): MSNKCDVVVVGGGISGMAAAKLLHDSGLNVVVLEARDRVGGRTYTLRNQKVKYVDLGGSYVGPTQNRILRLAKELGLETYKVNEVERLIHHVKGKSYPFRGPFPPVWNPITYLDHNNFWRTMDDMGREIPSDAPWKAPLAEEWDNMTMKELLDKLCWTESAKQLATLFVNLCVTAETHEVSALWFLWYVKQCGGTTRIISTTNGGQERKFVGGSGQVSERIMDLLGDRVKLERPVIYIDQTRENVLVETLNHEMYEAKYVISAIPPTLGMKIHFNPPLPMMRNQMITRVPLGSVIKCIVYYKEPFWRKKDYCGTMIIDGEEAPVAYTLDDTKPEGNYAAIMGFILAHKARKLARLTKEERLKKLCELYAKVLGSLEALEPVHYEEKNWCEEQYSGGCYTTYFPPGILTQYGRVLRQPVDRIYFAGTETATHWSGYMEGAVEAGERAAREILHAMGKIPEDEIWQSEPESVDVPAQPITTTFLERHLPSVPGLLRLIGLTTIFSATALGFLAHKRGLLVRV
Description: Inhibition of recombinant human MAO-B expressed in baculovirus infected BTI insect cells using p-tyramine as substrate incubated for 30 mins by Amplex red reagent based fluorescence analysis. Type of series: cell-based.

Series [18] in a line: Ex vivo inhibition of MAOA in CD1 mouse brain homogenates assessed as assessed as inhibition of dopamine deamination by measuring DOPAC metabolite levels at 30 mg/kg, po administered as single acute dose via gavage and measured after 1 hr by HPLC analysis (reference value: 1.22 +/- 0.2 ug/g). The class given is functional.
Series [19] deals with Mus musculus. Description: Antidepressant-like activity in CD1 mouse assessed as reduction in immobility time at 30 mg/kg, po administered via gavage for 7 days and measured 1 h post last dose by Porsolt-forced swim test. The class given is functional, organism-based. The conditions noted are these: time 7.0 day. In short, it runs like this: as §2
The subject of series [20] is Mus musculus. Description: Antidepressant-like activity in CD1 mouse assessed as maximum efficacy at 20 mg/kg, po administered as subchronic dose gavage for 7 days and measured 1 h post last dose by Porsolt-forced swim test. The class given is functional, organism-based. Particulars: time 7.0 day. In a few lines: as §2
The nature of series [21]: Ex vivo inhibition of MAOA in CD1 mouse brain homogenates assessed as 5-HT levels at 30 mg/kg, po administered as single acute dose via gavage and measured after 1 hr by ELISA kit method (reference value: 0.80 +/- 0.006 ug/g). The class given is functional.

On to `O=C(NCCN1CCOCC1)c1ccc(Cl)cc1` [MOCLOBEMIDE], for which the Activity was 7.1 µg/g in series [1]; “Non-Toxic” in [2]; 0.91 µg/g in series [4]; 0.35 nmol/min/mg in series [5]; 0.33 nmol/min/mg in series [7]; 1.24 µg/g in series [8]. Further, the Activity in series [10] is 0.23 µg/g; in series [11], 0.32 µg/g. Further, in the series on Mus musculus [3], the Emax is 20 mg/kg. The result in the series with Mus musculus [6], with Mus musculus [9] and in the series with Mus musculus [12] was Active.

For the compound `COc1ccc(C2=NN(C(=O)Cn3c(=O)oc4ccc(C)cc43)C(c3cccc(OC)c3OC)C2)cc1` (stereo unspecified), the Activity entry in series [13] was “Non-Toxic”; in [15], 0.3 µg/g; in [16], 0.35 µg/g; in series [18] it was 1.25 µg/g; in [21], 1.1 µg/g. Moreover, the Papp at 16 h, 25 ug/ml in series [14] amounted to 8.05 ×10⁻⁶ cm/s. For the same compound, in [17], the pKi was 3.18. For the same compound, the outcome in the series on Mus musculus [19] was Active. The outcome with Mus musculus [20] was inactive.
